Cneo AK release: causes C. neoformans cell lysis. adenylate kinase release luminescence, 4 h; normalised: neutral wells 0, clomiphene wells 100. lysis activity, % at 15 µM. 0.2% of 360,000 active;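 active means mean lysis activity across replicates of at least 80%, whatever share of replicates individually reach that level; inactive means mean lysis activity below 80%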
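Material: C. neoformans cells; Schedule: 4 h static compound exposure, 37 °C, read 1 h post-reagent; Measured by: adenylate kinase release luminescence; Read-out: signal increase indicating cell lysis; Controls: Clomiphene as positive lysis control.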
Efflux pump mplx: inhibitors of Candida antifungal efflux pumps expressed in yeast; inhibition, % at 10 µM; AID 485275; 0.44% of 330,000 active; S. cerevisiae Candida pump triplex, Nile Red efflux;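 active means plate passing quality check with inhibition over a set limit, or well fluorescence over plate mean plus 4 SD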;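 further: Nile Red retained in pooled yeast measured as flow cytometry median fluorescence; 0% = buffer negative control and 100% = Enniatin B positive control; higher means more Nile Red kept so more efflux inhibition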
SUMO Mot1 rescue: blocks SUMOylation pathway, rescuing yeast Mot1-301 growth; S. cerevisiae Mot1-301 growth rescue, ATP luminescence, 38.5C; percent above DMSO median, 100 means doubled; growth rescue, % at 18.8 µM; 1% of 320,000 active;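 active means every valid replicate shows activation above 250% relative to neutral control wells; inactive means the rest, any valid replicate at or below 250%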;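 further: OY570 slx delta 5 strain wells were the positive control but not used for scaling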
C2C12 statin: protects C2C12 myotubes from simvastatin toxicity | AID 602340 | 0.78% of 330,000 active | ATP luminescence, 48 h; scaled: DMSO 0, geranylgeraniol control 100 | rescue of ATP level, % at 7.49 µM;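 active means mean ATP rescue above about 67%, or every replicate alone reaching that limit, limit read from the data, passing the limit was not always enough; inconclusive means no clear call, values can overlap the other calls; inactive means mean under the limit and some replicate under it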;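 further: myotubes were challenged with 10 µM simvastatin during compound exposure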
Mot1 SUMO dose: inhibits SUMO pathway, affecting Mot1-301 yeast growth; shares compounds with SUMO Mot1 rescue; S. cerevisiae Mot1-301 galactose growth, ATP luminescence, 24 h; -100 = growth of slx-deleted rescue strain; growth activity, percent, % at 42 µM; 2,300 tested, under 10 active; AID 493004;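 active means Signal drops as the depositor expects, and the fitted half-maximal dose is no more than ten times the top valid tested dose; inconclusive means Poor fit, or a flat curve whose signal drops by 30% to 70%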;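 further: more negative values mean stronger growth rescue toward the control strain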
Starred values were filed as active, the others as inactive; u = inconclusive; x = no result shown; + = active, no number; [ ] = remark or other dose. Rows were chosen to be rich in hits. Some 1.8% of all compounds tested hit in one or more screens of this group.

SMILES | Cneo AK release | Efflux pump mplx | SUMO Mot1 rescue | C2C12 statin | Mot1 SUMO dose
CC(C)(C)NC(=O)C1Cc2ccccc2CN1S(=O)(=O)c1ccc(F)cc1 (centres undefined) | x | 0 | 584* | x | 0
Cc1ccc(C(=O)O)cc1[N+](=O)[O-] | 33 | 0 | 365* | -1 | -1
O=C1Nc2ccccc2/C1=C/c1cccnc1 | x | 0 | -4 | x | x
CCC(C)[C@H](NC(=O)Nc1ccc(S(N)(=O)=O)cc1)C(=O)OC (some centres undefined) | x | 0 | 743* | x | 0
CCc1nnc2n1N=C(c1ccc(Cl)cc1)CS2 | -4 | 0 | 394* | -4 | 0
COc1cccc(/C=C2/Sc3ccc(C(=O)NCCN4CCCCCC4)cc3NC2=O)c1 | -3 | 0 | -10 | 23 | x
CCOc1ccc(Cc2nc(C)c(CC(=O)N3CCOCC3)c(=O)[nH]2)cc1 | -23 | 0 | -19 | -9 | x
CCOC(=O)Cc1csc(NC(=O)NC2(C(F)(F)F)Oc3ccccc3O2)n1 | -1 | 0 | 770* | 8 | 0
CN[C@@H](C)C(=O)NC[C@H]1O[C@@H](n2cnc3c(=O)[nH]c(N)nc32)[C@H](O)[C@@H]1O | 0 | x | x | 2 | x
Cc1nn(C(C)C(=O)NC2CC2)c(=O)c2nn(-c3ccccc3)c(C)c12 (centres undefined) | 1 | 0 | -13 | -1 | x
C[C@@H]1CN([C@H](C)CO)C(=O)CCCn2nncc2CO[C@H]1CN(C)S(=O)(=O)c1ccc(-n2cccn2)cc1 | 0 | x | x | 6 | x
O=C(C1CC1c1ccccc1)N1CCOCC1 (centres undefined) | 0 | 0 | 24 | -3 | x
NC(=O)c1ncn([C@@H]2O[C@H](CNS(=O)(=O)c3cc4ccccc4s3)[C@@H](O)[C@H]2O)n1 | -1 | x | x | 8 | x
CCOc1ccc(-c2nc(C#N)c(N3CCOCC3)o2)cc1 | -4 | 0 | 417* | -9 | -1
OC[C@@H]1[C@@H](c2ccc(C#Cc3ccccc3F)cc2)[C@H]2CN(Cc3cncnc3)CCCCN12 | -1 | x | x | 9 | x
Cc1ccc(NC(=O)CSCC(=O)NCc2ccco2)cc1 | x | 0 | -9 | 0 | x
Cn1cccc1CC(=O)N/N=C/c1cccc([N+](=O)[O-])c1 | x | 0 | 409* | x | 0
CCOc1ccc2ccccc2c1CNCCN1CCOCC1 | 2 | 0 | 11 | 2 | x
O=C(CN(Cc1ccccc1)C(=O)CCC(=O)Nc1ccccn1)NCc1ccc(F)cc1 | 0 | 0 | -10 | 3 | x
O=C(CCn1cnnn1)Nc1ccc(Cl)cc1Cl | x | 0 | 721* | x | 1
COc1cc2c(=O)n(-c3ccc(C)cc3)c(=O)n(CC(=O)c3ccc4c(c3)OCO4)c2cc1OC | 3 | 0 | 694* | 45 | 0
CCCCn1c(=O)nc2n(-c3ccc(Cl)cc3)c3ccccc3cc-2c1=O | x | 0 | 17 | x | x
O=C(N/N=C/c1cccc([N+](=O)[O-])c1)C1COc2ccccc2O1 (centres undefined) | x | 0 | 678* | 6 | 0
Cc1cccc(NC(=O)CCc2ccccc2)c1 | 0 | 0 | 520* | -16 | 0
Cc1ccnc(NC(=O)CC(c2ccccc2)c2ccccc2)n1 | 0 | 0 | 432* | 2 | 1
SMILES | Cneo AK release | Efflux pump mplx | SUMO Mot1 rescue | C2C12 statin | Mot1 SUMO dose
CC(C)(C)CC(=O)Nc1cc(S(=O)(=O)N2CCOCC2)ccc1N1CCCC1 | 2 | 0 | 508* | 4 | 0
O=C(CSc1nnnn1C1CCCC1)NCc1cccs1 | x | 0 | -10 | x | x
CCO[C@H]1OC(C(=O)N2CCN(Cc3ccc4c(c3)OCO4)CC2)=C[C@@H](c2ccc3c(c2)OCO3)[C@@H]1CCCO | 0 | 0 | 3 | -10 | x
O=C(C[C@H]1CC[C@H]2[C@@H](COC[C@@H](O)CN2S(=O)(=O)c2ccccc2)O1)NCc1ccc(-c2ccccc2)cc1 | -1 | x | x | 2 | x
Cc1nc2c3ccccc3nc(NNC(=O)CCC(=O)N3CCCC(C)C3)n2n1 (centres undefined) | 1 | 0 | 455* | -3 | 0
CCc1cc(/C(Cc2ccccn2)=N\O)c(O)cc1O | -1 | 0 | 486* | 45 | 0
CC(C)NC(=O)Nc1cccc2c1O[C@H](CN(C)S(=O)(=O)c1ccc(Cl)cc1)[C@@H](C)CN([C@H](C)CO)C2=O | -3 | x | x | -2 | x
Cc1ccc(S(=O)(=O)NCCS(=O)(=O)N2CCN(c3ccc(F)cc3)CC2)cc1 | -2 | 0 | 543* | 8 | 2
COc1ccc(NC(=O)N2C3CCCC2CC(NC(=O)c2ccccc2)C3)cc1 (centres undefined) | 10 | 0 | 921 | 0 | x
O=C(COc1cccc2cccnc12)N1CCc2ccccc21 | x | 0 | 561* | x | -1
COC(=O)c1cc(C(=O)Nc2nnc(CC(C)C)s2)cc([N+](=O)[O-])c1 | x | 0 | -10 | x | x
C[C@H]1CN([C@@H](C)CO)C(=O)c2cccc(NC(=O)NC3CCCCC3)c2O[C@@H]1CN(C)Cc1ccc2c(c1)OCO2 | -3 | x | x | -124 | x
Cn1c(Cn2nnc3ccccc32)nnc1SCC(=O)c1ccc(F)cc1 | 16 | 0 | 785* | 6 | 0
CCCCn1c(N)c(N(CCOC)C(=O)c2cnccn2)c(=O)[nH]c1=O | -1 | 0 | 765* | 10 | 1
NC(=O)C1CCCN(C(=S)Nc2cccc3ccccc23)C1 (centres undefined) | -1 | 0 | 909* | -2 | 0
O=C(c1ccc(F)cc1)C(CN1CCOCC1)c1ccccc1 (centres undefined) | -1 | 0 | 372* | -2 | -2
COc1ccccc1Cn1c(CCCO)nc2ccccc21 | 0 | 0 | -4 | 7 | x
Fc1ccc(NCc2cccnc2)cc1 | -2 | 0 | -9 | 21 | x
O=C(NC1CCCCC1)C(c1ccncc1)N(Cc1ccc2c(c1)OCO2)C(=O)C(F)(F)F (centres undefined) | 0 | 0 | 577* | -6 | 0
CCCc1nn2c(=O)cc(CSCC(=O)Nc3ccc(OC)cc3)nc2s1 | 0 | -1 | 539* | 2 | 1
CN(C(=O)COc1cc(=O)n(C)c2ccccc12)c1ccc(Cl)cc1 | -1 | 0 | 447* | -1 | 0
COc1ccc2nc(NC(=O)c3cc(S(=O)(=O)N4CCOCC4)ccc3C)sc2c1 | -3 | 0 | 529* | 5 | 0
CCN1[C@H](C(=O)NCc2ccccn2)[C@@H](CO)[C@@H]2Cn3c(ccc(C4=CCCCC4)c3=O)[C@@H]21 | -11 | x | x | 4 | x
CCCNC(=O)Nc1ccc2c(c1)C(=O)N(C)[C@H]1CC[C@@H](CC(=O)NCC3CCCCC3)O[C@@H]1CO2 | 2 | x | x | 5 | x
Cc1ccnc(SC2CC(=O)N(c3ccc(Cl)cc3)C2=O)n1 (centres undefined) | -2 | 0 | 12 | 6 | x
